Experimental findings from the EternaBench riboswitch data are described below.

The term apparent Kd denotes a dissociation constant that holds for the conditions of the assay.

For the data set, the system named is MS2 coat protein. Description: apparent Kd, MS2 coat protein; higher = weaker binding; RNA-MaP array; tryptophan 2.4 mM where present. In short, it runs like this: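 Each design was made on Illumina sequencing-chip clusters by stalled E. coli RNA polymerase and titrated with SNAP-549-labelled MS2 coat protein from 0.7 or 1.5 nM, doubling to 3 µM, in the absence and then the presence of constant ligand. The buffer was 100 mM Tris-HCl pH 7.5, 80 mM KCl, 4 mM MgCl2, BSA, DTT, yeast tRNA and Tween-20. The apparent Kd is the median of filtered per-cluster fits of binding curves, with green signal normalised to red-channel RNA signal and control-cluster median Fmax.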

The mark [1] stands for this setting: designed as: OFF switch for tryptophan, no ligand.
The mark [2] stands for this setting: ligand present: tryptophan, designed as: OFF switch for tryptophan.
[3] abbreviates: designed as: ON switch for tryptophan, no ligand.
[4] abbreviates: ligand present: tryptophan, designed as: ON switch for tryptophan.

Consider “UUAUAAGUACCGGUCCUCAGAUCCUCAUGACGAGGACCGGUACGGCCGCCACUCGAAACAUGAGGAUCACCCAUGUAAUAACAUU”, for which the “apparent Kd” value by setting is: under setting [1], 0.02 µM; under setting [2], 0.0201 µM.

As to “AACAUGAGGAUCACCCAUGUCCCAUGUGAACGAGGACCGGUACGGCCGCCACUCGACCGAGGCGGCACAUGAGGAUCACCCGCAU”, the “apparent Kd” value is 0.375 µM under setting [3] and 0.926 µM under setting [4].

“AAUACCGGAUCGGCCGCCACUGGUUGGCCCUGUGUACAUGAGGAUCACCCAUGUCCAUCCCAAACCAGGACCGGGAUCUUUGUGC”: the “apparent Kd” value reads like this: under setting [3], 0.012 µM; under setting [4], 0.0102 µM.

As to “GCGGAAUAAUCGGCCGCCACUAUGAGACAGGAAACUGUCACAUGAGGAUCACCCAUGUAUCCUCAUAGGACCGGGAUUAAAACGC”, the “apparent Kd” value by setting is: under setting [3], 0.0763 µM; under setting [4], 0.0194 µM.

“GCAUCCUAGUCGGCCGCCACUGCAAUUGUAAUACUGCUACAUGAGGAUCACCCAUGUCCAUGUAGCAGGACCGGGACUAGGAUGC”: the “apparent Kd” value under setting [3] came out at 0.578 µM and the “apparent Kd” value under setting [4] is 0.0798 µM.

Turning to “GAGCUCGUGGACUGGCGUGCUCCGCUCCGUCGAGGACCGGUACGGCCGCCACUCGACAUGAGGAUCACCCAUGUGUGAGCUCGCU”, the “apparent Kd” value by setting is: under setting [1], 0.0753 µM; under setting [2], 0.0542 µM.

For “AACAUGAGGAUCACCCAUGUCCCAUGUGAACGAGGACCGGUACGGCCGCCACUCGAAUAAGGCGGCACAUGAGGAUCACCCACAU”, the “apparent Kd” value was found to be 0.168 µM under setting [3] and 0.373 µM under setting [4].

Consider “GGAUAGGACACGGCCGCCACUAGCUAGGAUACUAGCAACAUUUCCUCACAUGAGGAUCACCCAUGUAGGACCGGGUGUCCUAUCG”, for which the “apparent Kd” value runs as follows: under setting [1], 0.111 µM; under setting [2], 0.135 µM.

As for “CGCAACAUGAGGAUCACCCAUGUAAUGACGCGAGGACCGGUACGGCCGCCACUCGCCUGCCAAUGAGCGCAUGCGGCCUGGGUAU”, the “apparent Kd” value under setting [1] came out at 0.0116 µM and the “apparent Kd” value under setting [2] was found to be 0.0145 µM.

As to “GAUAUUUGAAAACAAAUAUCAGUGGGUGAACGAGGACCGGUACGGCCGCCACUCGGACAUGAGGAUCACCCAUGUCCAUGUGAAA”, the “apparent Kd” value was 0.0156 µM under setting [1] and 0.0374 µM under setting [2].

Regarding “CACGAAAGAUCGGCCGCCACUAAUCGAUGUGUUCUUUCACAUGAGGAUCACCCAUGUUCUUGCGUUAGGACCGGGAUUGAGCGUG”, the “apparent Kd” value by setting is: under setting [1], 0.0387 µM; under setting [2], 0.0319 µM.

For the sequence “AACAUCACAACGGCCGCCACUGCACAUGACAACAUGAGGAUCACCCAUGUGGAUCACCCAUGUCCCAGGACCGGGUUAUGAGGAU”, the “apparent Kd” value is, setting by setting: under setting [3], 0.0291 µM; under setting [4], 0.0259 µM.

On to “AAAGAUCGGAAACGAUCGGCGGCUUGGGCGCGAGGACCGGUACGGCCGCCACUCGGGAAACAUGAGGAUCACCCAUGUUGCUUCU”, for which the “apparent Kd” value runs as follows: under setting [1], 0.0109 µM; under setting [2], 0.012 µM.

Take “AAUUAGAUGUCGGCCGCCACUGAUGUGUCUGUUGCGUCCAGUGUGUACAUGAGGAUCACCCAUGUCAGGACCGGGACUUUAAAUU”: the “apparent Kd” value is, setting by setting: under setting [1], 0.011 µM; under setting [2], 0.034 µM.

On to “ACGCUGCAUAGGAAAACUAUGUAGCGAAAUCGAGGACCGGUACGGCCGCCACUCGUCCUCAACAUGAGGAUCACCCAUGUAAUAA”, for which the “apparent Kd” value under setting [1] is 0.0199 µM and the “apparent Kd” value under setting [2] was 0.0347 µM.

For the sequence “AUUCAUGGAAACAUGACAUAGGGAUCACUCCGAGGACCGGUACGGCCGCCACUCGCGAGGAGGCACAUGAGGAUCACCCAUGUUA”, the “apparent Kd” value reads like this: under setting [3], 0.049 µM; under setting [4], 0.0397 µM.

As for “ACAUGAGGAUCACCCAUGUGAAGCAGGGUACGAGGACCGGUACGGCCGCCACUCGAGGAUUAUGCCGAGUGAAUGGCAACGAUGU”, the “apparent Kd” value was found to be 0.0144 µM under setting [1] and 0.0154 µM under setting [2].

“AUACAUGAGGAUCACCCAUGUGAUGGCCGGCGAGGACCGGUACGGCCGCCACUCGUGAUCCGUCCUGAAAGCAAAGCUUCCAGCA”: the “apparent Kd” value was 0.182 µM under setting [3] and 0.239 µM under setting [4].

As to “GGGAGGGAGGCGGCCGCCACUGAUUUUCAUAUAUAUAUAACAUGAGGAUCACCCAUGUGGAUAUACAGGACCGGGCCUUUUUUUU”, the “apparent Kd” value under setting [3] is 0.0198 µM and the “apparent Kd” value under setting [4] amounted to 0.0132 µM.

Take “GCUCACAUGAGGAUCACCCAUGUACGUCCGCGAGGACCGGUACGGCCGCCACUCGUGUUAGCUUCAAACUUGUUAGUGUUAAACA”: the “apparent Kd” value under setting [3] stood at 0.0404 µM and the “apparent Kd” value under setting [4] is 0.0161 µM.

In the case of “ACAUGAGGAUCACCCAUGUAACGGCAUAAUCGAGGACCGGUACGGCCGCCACUCGGAAUCAGUGACAGGCAUAUUUAUUAUAAGA”, the “apparent Kd” value runs as follows: under setting [1], 0.00988 µM; under setting [2], 0.01 µM.

As to “GAUCGAAAUAACGCAUAGGAAAACUAUGCGCGAGGACCGGUACGGCCGCCACUCGUCCUCACAUGAGGAUCACCCAUGUACGAUC”, the “apparent Kd” value under setting [1] amounted to 0.0224 µM and the “apparent Kd” value under setting [2] was found to be 0.0586 µM.

As to “AUUGUGAAGUCGGCCGCCACUGGUUAGUUUAACCUCAUGUAACAUGAGGAUCACCCAUGUAAUGACAGGACCGGGACAAUAGUAA”, the “apparent Kd” value reads like this: under setting [1], 0.187 µM; under setting [2], 0.151 µM.

As to “AUAACAUGAGGAUCACCCAUGUAUUGGUAACGAGGACCGGUACGGCCGCCACUCGUAUUUUGGUGGUAUUAUAUAUAUAUGAUUA”, the “apparent Kd” value was determined as 0.0208 µM under setting [3] and 0.0197 µM under setting [4].

As for “GUCUUUGACGAUCUGGGAAAACCAGAUCGACGAGGACCGGUACGGCCGCCACUCGUGUUUUCUUUACAUGAGGAUCACCCAUGUA”, the “apparent Kd” value by setting is: under setting [3], 0.0131 µM; under setting [4], 0.0127 µM.

On to “AACAUGAGGAUCACCCAUGUGUCCUCGAAACGAGGACCGGUACGGCCGCCACUCGAAUAAGCUGUUGACGAAAAGUCAGCAGCAA”, for which the “apparent Kd” value reads like this: under setting [1], 0.257 µM; under setting [2], 0.67 µM.

On to “AAUUCAAGGUUCUUGAUGUAUUAUAUAUUUCGAGGACCGGUACGGCCGCCACUCGUUAAUUACAUGAGGAUCACCCAUGUUAGCU”, for which the “apparent Kd” value reads like this: under setting [1], 0.017 µM; under setting [2], 0.0209 µM.

Turning to “UAUAUAUAUCACUAACUGUUCUUGAGGUCUCGAGGACCGGUACGGCCGCCACUCGGGCCGCCUCACAUGAGGAUCACCCAUGUCC”, the “apparent Kd” value by setting is: under setting [1], 0.0564 µM; under setting [2], 0.0682 µM.

In the case of “AAUUAAACAUCGGCCGCCACUUACUCAUGAGGUAACAACAUGAGGAUCACCCAUGUUUGAGGAUCAAGGACCGGGAUGUAAUAAU”, the “apparent Kd” value reads like this: under setting [3], 0.0313 µM; under setting [4], 0.0226 µM.

For “CACAGUGCGAAUUUGAAAUCGCACGAUCCUCGAGGACCGGUACGGCCGCCACUCGCGCGGGUCGUACAUGAGGAUCACCCAUGUC”, the “apparent Kd” value was 0.317 µM under setting [3] and 0.545 µM under setting [4].
